Assay outcomes deposited in PubChem BioAssay by several laboratories.
Lipid droplet: hepatic lipid droplet formation modulation | inhibition, % at 6.5 µM | AML12 mouse hepatocytes, oleate lipid droplets, BODIPY imaging | 240,000 tested, 0.4% active;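 active means lipid droplet intensity inhibited by at least 50%, with more than 500 cells counted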
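Assay system: AML12 hepatocytes (mouse); Probe or stimulus: oleic acid at 100 µM to induce lipid droplet formation; Dosing: compound at 6.5 µM only; Schedule: compound with oleate, overnight; Detection: fluorescence imaging, 20x objective, two fields per well; Measure: % inhibition of lipid droplet signal.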
aSyn UTR inh: 5' untranslated region of α-synuclein, MLPCN primary screen; alpha-synuclein 5'UTR reporter, inhibitor activity; inhibition, % (tested at 7.5 µM); 300,000 tested, 0.82% active; AID 1813; in the data active means inhibition above about 60%;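 further: H4 neuroglioblastoma cells stably carrying SNCA 5'UTR luciferase fusion; 0% = DMSO wells and 100% = positive control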
H9c2 TAG inh: triacylglycerol accumulation inhibition; AID 651582; inhibition, % at 12.5 µM; H9c2 cells, Nile Red lipid (TAG) fluorescence; cells loaded with 200 µM oleic acid; 230,000 tested, 0.66% active;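 active means pattern-corrected inhibition of lipid staining of at least 50% with the nuclear-stain viability signal not falling by more than 50%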;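 further: 0% = DMSO wells and 100% = triacsin C control wells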
APP transl inh: APP translation inhibition. inhibition, % at 2 µM. 190,000 tested, 0.82% active. SH-SY5Y APP 5'UTR-luciferase reporter, luminescence;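 active means inhibition above a set limit, derived from the sample mean plus 3 SD, cut at about 45% in these data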
697 NFkB inh: lowers PMA/ionomycin-induced NF-kB signal in 697 B cells; 697 B-cell NF-kB luciferase reporter, 16 h; inhibition, % at 4 µM; 330,000 tested, 0.33% active; AID 435022; in the data active means inhibition above about 35%
Jurkat NFkB inh: inhibitors of the PMA/ionomycin-induced NF-kB reporter in Jurkat cells; PMA/ionomycin-induced NF-kB luciferase reporter, luminescence; inhibition, % at 4 µM; 330,000 tested, 0.53% active; in the data active means inhibition above about 50%
Starred values were filed as active, the others as inactive; u = inconclusive; x = no result given. Hits are enriched below; roughly 1.9% of the tested compounds scored in any of these assays.

SMILES	Lipid droplet	aSyn UTR inh	H9c2 TAG inh	APP transl inh	697 NFkB inh	Jurkat NFkB inh
COc1cc2cnc(CCO[C@H]3CCCCO3)cc2cc1OC	x	x	11.1	x	-12.9	-2.2
N#CC1=C(N)Oc2cc(N)ccc2C1c1cccc(Br)c1 (stereo unspecified)	-97.4	118.8*	x	x	-64.7	49.2
N=c1n(CC(=O)c2ccc(Br)s2)c2ccccc2n1Cc1ccccc1	-24.5	6.5	53.0*	x	-15.7	14.2
CC(=O)OC[C@@H]1CN(Cc2ccccc2)C[C@H](n2cnc3c(NC4CCCC4)ncnc32)O1	x	x	11.3	x	x	x
CN(C)C(CNC1CC(C)(C)NC(C)(C)C1)c1cccc(F)c1 (stereo unspecified)	16.6	-10.8	x	x	4.3	-27.9
COc1ccc(N2C(N)=NC(N)=NC23CCCC3)cc1	x	0.6	-3.7	20.6	5.9	-3.5
Cc1ccc(C(=O)C(C)Oc2ccc3ccc(=O)oc3c2)cc1 (stereo unspecified)	2.2	3.5	0.4	x	-6.1	15.0
CCN(CC)S(=O)(=O)c1ccc(NC(=S)Nc2ccc(F)cc2)cc1	x	-0.9	x	x	-4.9	8.3
COc1ccc(C[C@H]2CN3C(=NC[C@@H]3C(C)C)N2CCNC(=O)c2ccc(C)c(Br)c2)cc1	1.8	-2.3	x	0.9	-6.2	25.7
CCOC(=O)c1cc(CC)sc1NC(=O)c1ccc(N2CCOCC2)c([N+](=O)[O-])c1	x	14.5	x	-7.1	1.1	-8.5
FC(F)(F)c1cc(Cl)c2nc(-c3ccccc3)cn2c1	x	-79.6	x	-163.5	-191.0	-149.7
N#C/C(=C\c1ccc([N+](=O)[O-])o1)c1nc2ccccc2[nH]1	0.0	-2.4	x	96.7*	-6.4	25.1
O=C(CSc1nncs1)Nc1ccc(Cl)cn1	8.7	-8.7	-0.1	-2.5	10.6	5.4
O=C(Nc1ccc(F)cc1)c1ccccc1F	20.8	-135.0	x	-52.5	-12.5	-29.7
CCOC(=O)[C@H]1[C@H]2COc3ccc(Cl)cc3[C@@H]2N2C(=O)c3cc(F)c(F)cc3NC(=O)[C@@]12C	x	x	x	x	17.1	-0.4
C/C(=N\NC(=O)c1c[nH]c2ccccc12)c1ccccn1	-12.8	71.7*	39.8	46.9*	-119.5	-51.8
Cc1csc2c(NC3CCN(Cc4ccccc4)CC3)ncnc12	22.6	28.6	-9.6	x	-30.6	21.6
Oc1c(Cl)cc(Cl)cc1/C=N/Nc1ncc(Br)cn1	-1.1	42.9	8.4	81.0*	11.0	33.1
CCOc1ccccc1NC(=O)c1nc(S(=O)(=O)Cc2cccc(C)c2)ncc1Cl	-4.6	88.0*	x	x	-74.8	15.8
N#Cc1c(N)n(C2CCCCC2)c2nc3ccccc3nc12	x	62.2*	9.4	3.4	13.7	28.5
COc1cc(C(=O)Nc2nc(C)c(Cc3ccc4c(c3)OCO4)s2)cc(OC)c1OC	-29.7	-25.4	x	86.3*	-4.9	46.7
CCCCCCCCSc1nnc(-c2ccc(OC)cc2)o1	7.9	111.2*	-12.3	5.4	7.4	-15.3
CC(C)Nc1ncnc2c1ncn2[C@H]1CN(Cc2ccccc2)C[C@@H](CO)O1	x	x	2.6	x	x	x
COc1ccc(Nc2nc(OC)nc(OC)n2)cc1	7.7	-7.0	-9.7	x	-50.1	8.6
CC1(C)N=C(N)N=C(N)N1c1ccc(OCCCOc2ccccc2)c(Cl)c1	-62.0	78.3*	x	x	x	x
SMILES	Lipid droplet	aSyn UTR inh	H9c2 TAG inh	APP transl inh	697 NFkB inh	Jurkat NFkB inh
COc1ccc(NC(=O)Nc2ccc(C(=O)N3CCOCC3)cc2)c(OC)c1	38.2	3.9	x	-0.1	9.6	16.3
CCOc1ncccc1C(=O)N1CCN(c2cccc(C)c2C)CC1	u	-15.0	x	95.1*	x	x
S=c1[nH]nc(-c2ccco2)n1-c1ccc(Br)cc1	x	-13.6	7.4	x	-31.1	-22.4
Cn1c(O)c(N=NC(=O)c2cccc(S(=O)(=O)N3CCCCC3)c2)c2ccccc21	0.8	16.8	x	-2.5	-6.4	7.6
CCOc1ccccc1-n1c(SCC(=O)Nc2ccc(CC)cc2)nc2n[nH]c(C)c2c1=N	x	83.6*	x	-7.9	1.3	-0.7
Cc1ccc(C(=O)C[n+]2ccc3ccccc3c2)cc1	17.1	-29.6	-1.2	-9.4	-5.5	0.3
CC1=CC(C)(C)N(S(=O)(=O)c2ccc(C)cc2)c2ccc(C)cc21	-6.0	39.8	x	50.0*	12.1	49.8
O=C(O)C1CCCN(S(=O)(=O)c2ccc3c(c2)OCCO3)C1 (stereo unspecified)	-4.4	-14.7	-11.1	18.4	8.7	4.5
COc1cccc(S(=O)(=O)N(C)C[C@@H]2OCc3cnnn3CCCC(=O)N([C@@H](C)CO)C[C@H]2C)c1	x	x	3.3	x	x	x
CCCN1C(=O)/C(=C\C=C2/Sc3ccccc3N2CC)SC1=S	21.1	x	x	0.2	x	x
C/C(=N\NC(=O)c1cc2ccccc2cc1O)c1ccccn1	-46.9	87.9*	x	x	-183.2	-6.7
CC1=NN(c2ccccc2)C(=O)/C1=C/C=C/c1ccc(N(C)C)cc1	46.9	-26.1	66.5*	16.3	x	x
COc1ccc(C(=O)c2no[n+]([O-])c2C(=O)c2ccc(OC)cc2)cc1	x	-20.6	54.2*	-8.9	-6.5	10.9
CCN(CC)CCNC(CC(=O)Nc1ccc(Cl)cc1Cl)C(=O)O (stereo unspecified)	62.6*	-3.0	6.9	-14.1	16.4	-8.6
COc1ccccc1OCC(=O)Nc1cccc(N(C)S(C)(=O)=O)c1	-4.7	-8.7	x	55.5*	15.0	16.6
Cc1ccc(C)c(NC(=S)N=Nc2c(O)n(C)c3ccc(S(=O)(=O)N4CCOCC4)cc23)c1	11.7	77.8*	x	24.9	2.4	13.8
Cc1ccc2[nH]cc(/C=C/c3cc[n+](C)cc3)c2c1	x	64.5*	x	x	-4.9	27.5
COc1cc(-c2cc(=O)c3c(O)c(OC)c(OC)c(O)c3o2)ccc1O	-4.8	87.3*	x	12.3	-0.4	-42.4
CCOc1[nH]n(-c2ccccc2)c(=O)c1C=NCc1ccncc1	2.5	14.4	7.2	48.9*	-16.7	7.6
COc1cccc(NC(=O)CSc2nc3ccccc3cc2Cc2ccccc2)c1	x	21.7	x	-5.3	3.8	12.9
O=C(N/N=C/c1cccc2ccccc12)c1n[nH]c2c1CCCC2	-1.3	-21.7	29.1	73.5*	-51.4	24.7
O=C(Nc1nc(-c2ccccn2)cs1)c1cccc(-n2cnnn2)c1	4.6	82.7*	72.7*	x	-26.3	16.1
O=C(O)CN1C(=O)C=CC1=O	x	x	12.8	x	x	x
Oc1cc(-c2cccnc2)cc2cccnc12	x	x	56.3*	x	-0.8	-0.3
O=C(N/N=C/c1ccc2c(c1)OCO2)c1cccs1	0.5	-134.6	x	-72.3	-95.2	-72.2
O=C(N/N=C/c1cc(Cl)cc(Cl)c1O)c1ccncc1	4.3	23.6	65.4*	x	-65.1	0.3
